The nature of data set [1]: Half life in RPMI media at 10 uM by HPLC analysis. Format: physicochemical. The procedure, abridged: (§1)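 Compound added from DMSO stock to pre-heated RPMI 1640 (1.8 mL) plus 0.2 mL human AB male serum or FBS, or to 2 mL RPMI alone, at final 1 or 10 μM. Samples analysed by HPLC at pH 9.5 (formic acid/ammonia in acetonitrile/water), with conversion taken from the substrate/internal standard peak ratio. Run in triplicate; half-lives ± SD.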

The nature of data set [2]: Half life in RPMI media at 10 uM by HPLC analysis in presence of human blood serum. The format is ADME. The procedure, abridged: as §1
Data set [3] in a line: Half life in RPMI media at 1 uM by HPLC analysis in presence of human blood serum. Format: ADME. The procedure, abridged:
as §1

Data set [4] can be described thus: Selectivity ratio of IC50 for MEF to IC50 for human Jurkat T cells. The conditions noted are these: mouse (MEF) and human (Jurkat T cells), read-out: Ratio IC50. Format: cell-based.
A further data set concerns MEF. Description: Antiproliferative activity against MEF after 72 hrs by MTT assay. The format is cell-based. The conditions noted are these: Mus musculus.
Data set [5] is described as follows: Selectivity ratio of IC50 for MEF to IC50 for human HeLa cells. The format is cell-based. The conditions noted are these: mouse (MEF) and human (HeLa cells), read-out: Ratio IC50.
Data set [6] deals with SK-MEL-2. The data set is described as follows: Antiproliferative activity against human SK-MEL-2 cells after 72 hrs by MTT assay in presence of 5% FBS. The format is functional, cell-based. The conditions noted are these: SK-MEL-2, 72 h. A digest of the protocol: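 SK-MEL2 grown with reduced serum (5% FBS) to slow proliferation. Compounds added in DMSO (0.1% final), followed by a 72 h MTT proliferation assay.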

The nature of data set [7]: Dissociation constant, pKa of the compound. The format is physicochemical.
In data set [8] the test system is SK-MEL-2. The data set is described as follows: Selectivity ratio of IC50 for human SK-MEL-2 cells in presence of 5% FBS to IC50 for human SK-MEL-2 cells in presence of 10% FBS. Format: functional.
Data set [9] in a line: Antiproliferative activity against human Jurkat T cells after 72 hrs by MTT assay. Format: functional, cell-based. The procedure, abridged:
(§2)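 HeLa and SK-MEL2 grown in DMEM, Jurkat in RPMI 1640, each with 10% FBS and penicillin-streptomycin, at 37 °C and 5% CO2. Adherent cells seeded at 2000/well and left to recover overnight; Jurkat seeded at 5000/well with no recovery. Compound added in DMSO (0.1% final), then 72 h incubation and MTT readout.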
In general terms: Tetrazolium dyes change colour on reduction, which living cells bring about.

Data set [10] relates to SK-MEL-2. The data set is described as follows: Antiproliferative activity against human SK-MEL-2 cells after 72 hrs by MTT assay in presence of 10% FBS. Format: functional, cell-based. The conditions noted are these: SK-MEL-2, 72 h. A digest of the protocol:
as §2

A further data set deals with HeLa. The data set is described as follows: Antiproliferative activity against human HeLa cells after 72 hrs by MTT assay. The format is functional, cell-based. The procedure, abridged:
as §2

In a further data set the test system is Jurkat. Description: Immunosuppressive activity in human Jurkat T cells assessed as inhibition of IL-2 transcription. The format is functional, cell-based.
The nature of data set [11]: Antiproliferative activity against BAEC assessed as DNA synthesis level after 24 hrs by thymidine incorporation assay. The conditions noted are these: Bos taurus. The procedure, abridged: (§3)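 Cells kept at 37 °C, 5% CO2 with penicillin-streptomycin and 10% FBS. Adherent lines seeded at 2000 cells/well and left to recover overnight; Jurkat seeded at 5000 cells/well with no recovery period. Compound added in DMSO (0.1% final, vehicle-only control) at 0.001–100 nM over 10 wells. DNA synthesis read out after 24 h. Mean IC50 from at least 3 independent assays.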

Data set [12] is described as follows: Antiproliferative activity against human Jurkat T cells assessed as DNA synthesis level after 24 hrs by thymidine incorporation assay. The format is functional, cell-based. A digest of the protocol:
as §3
A general note: Uptake of a labelled nucleoside into DNA is a usual measure of proliferation.

In another data set the test system is HaCaT. Description: Antiproliferative activity against human HaCaT cells assessed as DNA synthesis level after 24 hrs by thymidine incorporation assay. Format: functional, cell-based. The procedure, abridged:
as §3

A further data set deals with RKO. Description: Antiproliferative activity against human RKO cells assessed as DNA synthesis level after 24 hrs by thymidine incorporation assay. Format: functional, cell-based. A digest of the protocol: as §3
Data set [13] addresses T1, DNA polymerase alpha catalytic subunit (Homo sapiens, UniProt P09884).
T1 sequence (P09884 whole entry): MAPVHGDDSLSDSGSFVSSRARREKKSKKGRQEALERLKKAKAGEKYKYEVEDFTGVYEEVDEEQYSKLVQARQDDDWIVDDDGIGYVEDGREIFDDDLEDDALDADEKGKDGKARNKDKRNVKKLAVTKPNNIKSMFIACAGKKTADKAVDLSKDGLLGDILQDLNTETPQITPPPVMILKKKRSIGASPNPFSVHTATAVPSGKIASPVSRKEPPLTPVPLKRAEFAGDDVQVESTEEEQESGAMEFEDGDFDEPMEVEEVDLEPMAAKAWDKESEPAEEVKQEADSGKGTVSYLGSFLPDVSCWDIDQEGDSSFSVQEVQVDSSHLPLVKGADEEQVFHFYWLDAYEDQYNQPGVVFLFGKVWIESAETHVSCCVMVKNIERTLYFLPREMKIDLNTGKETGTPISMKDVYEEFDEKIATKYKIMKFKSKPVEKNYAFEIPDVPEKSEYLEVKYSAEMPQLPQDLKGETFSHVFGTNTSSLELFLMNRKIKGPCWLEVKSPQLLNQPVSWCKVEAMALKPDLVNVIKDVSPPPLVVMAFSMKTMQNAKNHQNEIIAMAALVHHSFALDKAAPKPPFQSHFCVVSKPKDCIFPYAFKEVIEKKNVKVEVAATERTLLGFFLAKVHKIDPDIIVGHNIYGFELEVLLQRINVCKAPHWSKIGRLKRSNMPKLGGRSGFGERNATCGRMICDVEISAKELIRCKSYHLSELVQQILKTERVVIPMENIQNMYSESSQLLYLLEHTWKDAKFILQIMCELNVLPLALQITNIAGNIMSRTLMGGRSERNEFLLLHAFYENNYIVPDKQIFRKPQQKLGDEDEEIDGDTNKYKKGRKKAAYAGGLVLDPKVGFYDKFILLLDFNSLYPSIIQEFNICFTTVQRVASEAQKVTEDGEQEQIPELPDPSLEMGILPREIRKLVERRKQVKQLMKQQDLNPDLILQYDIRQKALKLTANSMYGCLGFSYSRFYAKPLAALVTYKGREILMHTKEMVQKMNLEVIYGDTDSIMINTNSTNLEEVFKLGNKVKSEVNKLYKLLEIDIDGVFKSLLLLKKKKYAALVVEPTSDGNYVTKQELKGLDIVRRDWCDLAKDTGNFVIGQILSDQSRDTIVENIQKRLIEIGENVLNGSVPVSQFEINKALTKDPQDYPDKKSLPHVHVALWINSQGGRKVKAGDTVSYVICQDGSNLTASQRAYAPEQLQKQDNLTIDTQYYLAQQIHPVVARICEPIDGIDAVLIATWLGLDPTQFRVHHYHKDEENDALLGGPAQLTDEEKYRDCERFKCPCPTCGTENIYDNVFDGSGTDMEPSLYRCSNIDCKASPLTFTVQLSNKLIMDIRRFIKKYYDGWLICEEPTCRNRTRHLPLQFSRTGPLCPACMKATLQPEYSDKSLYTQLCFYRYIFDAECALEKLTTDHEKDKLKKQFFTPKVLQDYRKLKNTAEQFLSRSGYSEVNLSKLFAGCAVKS
The data set is described as follows: Inhibition of DNA polymerase-alpha (unknown origin) assessed as incorporation of Br(d)UTP by colorimetric analysis.

Each structure is given as a SMILES string.

As usually defined, the IC50 is the concentration that inhibits the measured activity by half. A word on the pKa: it is the pH at which an ionisable group is half protonated.

As for `CC(/C=C/C(C)=C/[C@@H]1Cc2nc(cs2)CCCCC(=O)O[C@@H](C)C/C(C)=C/C=C\C(=O)O1)=C\CN(C)C`, the t1/2 in [1] was found to be 3.25 h; in data set [2], 13 h; in data set [3], 24 h. Further, the selectivity ratio in data set [4] and in data set [5] was 5 each time. In addition, the IC50 with MEF is above 50 nM; with SK-MEL-2 [6] it was 30 nM; in data set [9], 11 nM; with SK-MEL-2 [10], 13 nM; in the data set with HeLa it was 9.8 nM; in the data set on Jurkat, 0.81 nM. Also, the IC50 in [11] is 1.97 nM; in data set [12], 3 nM; in the data set with HaCaT, 0.9 nM; in the data set with RKO it was 1.2 nM; in [13], 3 µM. Besides, the pKa in data set [7] amounted to 11. Also, the “Ratio IC50” value with SK-MEL-2 [8] is reported as 2.

(Values after ChEMBL document CHEMBL3124904, “Second-generation derivatives of the eukaryotic translation initiation inhibitor pateamine A targeting eIF4A as potential anticancer agents” (Bioorg Med Chem, 2014).)
